# Assay results gathered from unrelated publications.
# Lines come from different studies, so protocols differ.
# ABL1 phosphorylated: Tyrosine-protein kinase ABL1, phosphorylated (ABL1, Homo sapiens, UniProt P00519)
# ABL1 T315I non-phosphorylated: Tyrosine-protein kinase ABL1, non-phosphorylated (ABL1, Homo sapiens, UniProt P00519, T315I)
# ABL1 F317L phosphorylated: Tyrosine-protein kinase ABL1, phosphorylated (ABL1, Homo sapiens, UniProt P00519, F317L)
# ABL1 T315I phosphorylated: Tyrosine-protein kinase ABL1, phosphorylated (ABL1, Homo sapiens, UniProt P00519, T315I)
# ABL1 T315I: Tyrosine-protein kinase ABL1 (ABL1, Homo sapiens, UniProt P00519, T315I)
# ABL1 Q252H non-phosphorylated: Tyrosine-protein kinase ABL1, non-phosphorylated (ABL1, Homo sapiens, UniProt P00519, Q252H)
# ABL1 non-phosphorylated: Tyrosine-protein kinase ABL1, non-phosphorylated (ABL1, Homo sapiens, UniProt P00519)
# ABL1 F317I phosphorylated: Tyrosine-protein kinase ABL1, phosphorylated (ABL1, Homo sapiens, UniProt P00519, F317I)
# ABL1 M351T: Tyrosine-protein kinase ABL1 (ABL1, Homo sapiens, UniProt P00519, M351T)
# ABL1 M351T phosphorylated: Tyrosine-protein kinase ABL1, phosphorylated (ABL1, Homo sapiens, UniProt P00519, M351T)
Structure (SMILES),target,read-out,method,tested at,remaining binding
CCN1CCN(Cc2ccc(C(=O)Nc3ccc(C)c(Oc4ccc5c(c4)CC(=O)N5)c3)cc2C(F)(F)F)CC1,ABL1 phosphorylated,binding,competition with immobilised ligand,1 µM,34%
O=C(NCC1CCOCC1)c1n[nH]cc1NC(=O)c1c(F)cccc1F,"Tyrosine-protein kinase ABL1, non-phosphorylated (ABL1, Homo sapiens, UniProt P00519, H396P)",binding,competition with immobilised ligand,1 µM,76%
C[C@@H]1CN(c2cc(-c3n[nH]c4ccc(OC5(C)CC5)cc34)ncn2)C[C@H](C)O1,ABL1 phosphorylated,cell-free assay,competition with immobilised ligand,0.1 µM,67%
Cc1cnc(Nc2ccc(C(=O)N3CCC(N4CCCC4)CC3)cc2)nc1-c1cc2ccccc2s1,"Tyrosine-protein kinase ABL1, non-phosphorylated (ABL1, Homo sapiens, UniProt P00519, F317L)",binding,competition with immobilised ligand,1 µM,59%
Cc1noc([C@H]2C[C@@H](c3ccc(C(F)(F)F)cc3)CN(C(=O)N3CCS(=O)(=O)C3)C2)n1,ABL1 T315I non-phosphorylated,cell-free assay,competition with immobilised ligand,1 µM,100%
O=C(c1ccc(Nc2ncc(Cl)c(-c3ccc(Cl)s3)n2)cc1)N1CCC(N2CCCC2)CC1,ABL1 T315I non-phosphorylated,binding,competition with immobilised ligand,1 µM,0%
CNC(=O)[C@@H]1CC[C@@H](n2c(-c3ccc4cnccc4c3)nc3ccc(C(=O)NCc4cccc(C(N)=O)c4)cc32)C1,"Tyrosine-protein kinase ABL1, phosphorylated (ABL1, Homo sapiens, UniProt P00519, Q252H)",binding,competition with immobilised ligand,1 µM,100%
O=C(NCCCN1CCOCC1)c1ccc(Nc2ncc(Cl)c(-c3ccc(Cl)s3)n2)cc1,ABL1 F317L phosphorylated,binding,competition with immobilised ligand,1 µM,80%
COC(=O)Nc1nc2ccc(C(=O)c3ccccc3)cc2[nH]1,ABL1 T315I phosphorylated,cell-free assay,competition with immobilised ligand,10 µM,3.2%
CN(c1nccc(-c2cnn3ncccc23)n1)C1CC1,ABL1 T315I,binding,,1 µM,100%
CCc1ccccc1C(=O)Nc1n[nH]c2c(C)c(F)c(C3C(C#N)=C(C)N(C)C(C)=C3C#N)cc12,ABL1 Q252H non-phosphorylated,cell-free assay,competition with immobilised ligand,1 µM,82%
N[C@H]1CCN(c2nccc(-c3cnn4ncccc34)n2)C1,ABL1 non-phosphorylated,binding,,1 µM,91%
C[C@@H](c1ccc(-n2cnc3c(N)ncnc32)cc1)N1CCc2nn(C)c(Cc3ccccc3)c2C1=O,ABL1 F317I phosphorylated,binding,competition with immobilised ligand,0.1 µM,62%
Nc1ncc2c(n1)-c1c([nH]c3ccc(C#CC4CC4)cc13)CCCC2,ABL1 non-phosphorylated,binding,competition with immobilised ligand,1 µM,95%
CN(CCCC(F)(F)F)c1nccc(-c2cnn3ncccc23)n1,ABL1 T315I,binding,,1 µM,100%
COc1ncc2cc3ccccc3nc2c1C#N,ABL1 Q252H non-phosphorylated,cell-free assay,competition with immobilised ligand,5 µM,100%
F[C@@H]1CCN(c2nccc(-c3cnn4ncccc34)n2)C1,"Tyrosine-protein kinase ABL1 (ABL1, Homo sapiens, UniProt P00519, Q252H)",binding,,1 µM,93%
COc1cnc(Nc2cccc(S(N)(=O)=O)c2)nc1N1CCN(c2ccccc2)C(=O)C1,"Tyrosine-protein kinase ABL1, phosphorylated (ABL1, Homo sapiens, UniProt P00519, H396P)",binding,competition with immobilised ligand,1 µM,97%
CN1CCN(c2ccc(Nc3nccc(-c4ccccc4)n3)cc2C(F)(F)F)CC1,ABL1 M351T,binding,,10 µM,15%
CCOCCn1cc(C(=O)Nc2ccc(-n3nc(-c4cccnc4)cc3C(F)(F)F)cn2)ccc1=O,ABL1 F317L phosphorylated,cell-free assay,competition with immobilised ligand,1 µM,79%
c1cncc(-c2cccc(Nc3nccc(NC4CCCCC4)n3)c2)c1,"Tyrosine-protein kinase ABL1, non-phosphorylated (ABL1, Homo sapiens, UniProt P00519, F317I)",binding,competition with immobilised ligand,10 µM,100%
Cc1nc(Cc2cccc(C(F)(F)F)c2)sc1-c1ccc(C(N)=O)nc1,ABL1 Q252H non-phosphorylated,cell-free assay,competition with immobilised ligand,1 µM,87%
Cc1cnn2ncc(-c3ccnc(N(C)C)n3)c2c1,ABL1 M351T,binding,,1 µM,91%
C=CC(=O)N1CCC(C(=O)NCC(=O)N2CCN(c3nc(-c4cnc(N)nc4C(F)F)nc(N4CCOCC4)n3)CC2)CC1,ABL1 M351T phosphorylated,binding,competition with immobilised ligand,1 µM,99%
O=C(Nc1c[nH]nc1C(=O)NC1CCNCC1)c1cc(F)cc(F)c1,ABL1 T315I phosphorylated,binding,competition with immobilised ligand,1 µM,98%
CC1CCCN1c1nccc(-c2cnn3ncccc23)n1 (centres unmarked),"Tyrosine-protein kinase ABL1 (ABL1, Homo sapiens, UniProt P00519, F317L)",binding,,1 µM,96%
O=C(c1ccc(Nc2nccc(-c3cc4ccccc4s3)n2)cc1)N1CCC(N2CCCC2)CC1,ABL1 non-phosphorylated,binding,competition with immobilised ligand,1 µM,18%
CO[C@H]1CC[C@H](CNc2ccc(S(=O)(=O)NC(=O)c3ccc(N4CCN(CC5=C(c6ccc(Cl)cc6)CC(C)(C)CC5)CC4)cc3Oc3cnc4[nH]ccc4c3)cc2[N+](=O)[O-])CC1,ABL1 Q252H non-phosphorylated,cell-free assay,competition with immobilised ligand,1 µM,81%
C[C@@H]1CCN(c2nccc(-c3cnn4ncccc34)n2)C1,"Tyrosine-protein kinase ABL1 (ABL1, Homo sapiens, UniProt P00519, Y253F)",binding,,1 µM,88%
COc1cnc(Nc2cccc(S(N)(=O)=O)c2)nc1N1CCN(c2ccccc2)CC1,ABL1 phosphorylated,binding,competition with immobilised ligand,1 µM,79%
CC(=O)Nc1c(C(C)=O)c(=O)n(C)c2nc(-c3ccc(Cl)cc3Cl)c(-c3ccc(Cl)cc3)cc12,ABL1 F317L phosphorylated,cell-free assay,competition with immobilised ligand,1 µM,100%
O=C(c1ccc(Nc2ncc(Cl)c(-c3cc4ccccc4s3)n2)cc1)N1CCC(N2CCCC2)CC1,ABL1 F317I phosphorylated,binding,competition with immobilised ligand,1 µM,100%
C[C@H](c1ccc(F)cc1)N(Cc1cccc(C(=O)O)c1)C(=O)c1cnc2ccccc2c1,ABL1 T315I phosphorylated,cell-free assay,competition with immobilised ligand,1 µM,75%
CN(C)c1nccc(-c2cnn3ncccc23)n1,ABL1 T315I,binding,,1 µM,80%
O=C(NCCCN1CCOCC1)c1ccc(Nc2nccc(-c3cc4ccccc4s3)n2)cc1,ABL1 M351T phosphorylated,binding,competition with immobilised ligand,1 µM,49%
